Reference: ChEMBL document CHEMBL3739286, “Betulinic acid derived hydroxamates and betulin derived carbamates are interesting scaffolds for the synthesis of novel cytotoxic compounds” (Eur J Med Chem, 2015)

How the values were obtained:
HeLa = assay: Cytotoxicity against human HeLa cells after 96 hrs by SRB assay; type: functional, cell-based
Method in brief: (§1)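 Photometric sulforhodamine B read-out of antiproliferative effect after 96 h of continuous treatment; EC₅₀ values in µM, averaged from three independent experiments each run in triplicate; the assay cut-off is EC₅₀ > 30 µM. Human tumour lines are tested alongside nonmalignant mouse NIH 3T3 fibroblasts.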

A549 = assay: Cytotoxicity against human A549 cells after 96 hrs by SRB assay; type: functional, cell-based; settings: Homo sapiens, A549, 96 h; read-out: EC50; method in brief: as §1
[1] = Cytotoxicity against mouse NIH/3T3 cells after 96 hrs by SRB assay; type: cell-based, NIH3T3; settings: Mus musculus, NIH3T3, 96 h; read-out: EC50; method in brief: as §1
HT-29 = assay: Cytotoxicity against human HT-29 cells after 96 hrs by SRB assay; type: functional, cell-based; settings: HT-29, 96 h; method in brief: as §1
A2780 = assay: Cytotoxicity against human A2780 cells after 96 hrs by SRB assay; type: functional, cell-based; settings: Homo sapiens, A2780, 96 h; read-out: EC50; method in brief: as §1
[2] = Cytotoxicity against human 518A2 cells after 96 hrs by SRB assay; type: functional, cell-based; settings: Homo sapiens, 518A2, 96 h; read-out: EC50; method in brief: as §1
MCF7 = assay: Cytotoxicity against human MCF7 cells after 96 hrs by SRB assay; type: functional, cell-based; settings: Homo sapiens, MCF7, 96 h; read-out: EC50; method in brief: as §1

Compound	EC50 (HeLa)	EC50 (A549)	EC50 [1]	EC50 (HT-29)	EC50 (A2780)	EC50 [2]	EC50 (MCF7)
C=C(C)[C@@H]1CC[C@]2(C(=O)NCc3ccccc3)CC[C@]3(C)[C@H](CC[C@@H]4[C@@]5(C)CC[C@H](OC(C)=O)C(C)(C)[C@@H]5CC[C@]43C)[C@@H]12	16.9 µM	10.3 µM	> 30 µM	> 30 µM	6.2 µM	6.2 µM	> 30 µM
C=C(C)[C@@H]1CC[C@]2(COC(=O)NCCCC)CC[C@]3(C)[C@H](CC[C@@H]4[C@@]5(C)CC[C@H](OC(=O)NCCCC)C(C)(C)[C@@H]5CC[C@]43C)[C@@H]12	> 30 µM	> 30 µM	> 30 µM	> 30 µM	> 30 µM	> 30 µM	> 30 µM
C=C(C)[C@@H]1CC[C@]2(COC(=O)NCCCCCC)CC[C@]3(C)[C@H](CC[C@@H]4[C@@]5(C)CCC(=O)C(C)(C)[C@@H]5CC[C@]43C)[C@@H]12	> 30 µM	> 30 µM	> 30 µM	> 30 µM	> 30 µM	> 30 µM	> 30 µM
C=C(C)[C@@H]1CC[C@]2(COC(=O)NCCC)CC[C@]3(C)[C@H](CC[C@@H]4[C@@]5(C)CC[C@H](O)C(C)(C)[C@@H]5CC[C@]43C)[C@@H]12	9.4 µM	14.2 µM	7.3 µM	16.3 µM	10.6 µM	15.9 µM	15.5 µM
C=C(C)[C@@H]1CC[C@]2(COC(=O)NCCCC)CC[C@]3(C)[C@H](CC[C@@H]4[C@@]5(C)CC[C@H](O)C(C)(C)[C@@H]5CC[C@]43C)[C@@H]12	10.1 µM	8.6 µM	5.7 µM	7.5 µM	7 µM	8 µM	12.5 µM
C=C(C)[C@@H]1CC[C@]2(COC(=O)NCC)CC[C@]3(C)[C@H](CC[C@@H]4[C@@]5(C)CC[C@H](OC(C)=O)C(C)(C)[C@@H]5CC[C@]43C)[C@@H]12	17 µM	14.1 µM	> 30 µM	> 30 µM	11.1 µM	10.2 µM	20.4 µM
C=C(C)[C@@H]1CC[C@]2(C(N)=O)CC[C@]3(C)[C@H](CC[C@@H]4[C@@]5(C)CCC(=O)C(C)(C)[C@@H]5CC[C@]43C)[C@@H]12	22.9 µM	14.7 µM	17.7 µM	17.9 µM	15.6 µM	21.5 µM	10.3 µM
C=C(C)[C@@H]1CC[C@]2(COC(=O)NCCCCCC)CC[C@]3(C)[C@H](CC[C@@H]4[C@@]5(C)CC[C@H](OC(C)=O)C(C)(C)[C@@H]5CC[C@]43C)[C@@H]12	> 30 µM	> 30 µM	> 30 µM	> 30 µM	> 30 µM	> 30 µM	> 30 µM
C=C(C)[C@@H]1CC[C@]2(COC(=O)Nc3ccccc3)CC[C@]3(C)[C@H](CC[C@@H]4[C@@]5(C)CC[C@H](O)C(C)(C)[C@@H]5CC[C@]43C)[C@@H]12	11.5 µM	> 30 µM	14.3 µM	16.3 µM	7.2 µM	23.9 µM	24.6 µM
C=C(C)[C@@H]1CC[C@]2(COC(=O)NCCCC)CC[C@]3(C)[C@H](CC[C@@H]4[C@@]5(C)CCC(=O)C(C)(C)[C@@H]5CC[C@]43C)[C@@H]12	> 30 µM	> 30 µM	> 30 µM	> 30 µM	> 30 µM	> 30 µM	> 30 µM
C=C(C)[C@@H]1CC[C@]2(C(N)=O)CC[C@]3(C)[C@H](CC[C@@H]4[C@@]5(C)CC[C@H](O)C(C)(C)[C@@H]5CC[C@]43C)[C@@H]12	11.2 µM	8.2 µM	10.7 µM	10.2 µM	15.7 µM	9.9 µM	10.7 µM
C=C(C)[C@@H]1CC[C@]2(COC(=O)NCCCCCC)CC[C@]3(C)[C@H](CC[C@@H]4[C@@]5(C)CC[C@H](O)C(C)(C)[C@@H]5CC[C@]43C)[C@@H]12	7.4 µM	12.7 µM	> 30 µM	> 30 µM	7.7 µM	5.5 µM	> 30 µM
C=C(C)[C@@H]1CC[C@]2(COC(=O)NCCC)CC[C@]3(C)[C@H](CC[C@@H]4[C@@]5(C)CC[C@H](OC(C)=O)C(C)(C)[C@@H]5CC[C@]43C)[C@@H]12	> 30 µM	> 30 µM	> 30 µM	> 30 µM	> 30 µM	> 30 µM	> 30 µM
C=C(C)[C@@H]1CC[C@]2(COC(=O)NCC)CC[C@]3(C)[C@H](CC[C@@H]4[C@@]5(C)CC[C@H](O)C(C)(C)[C@@H]5CC[C@]43C)[C@@H]12	> 30 µM	12 µM	8.8 µM	> 30 µM	4.6 µM	12.5 µM	12.1 µM
C=C(C)[C@@H]1CC[C@]2(C(=O)NCc3ccccc3)CC[C@]3(C)[C@H](CC[C@@H]4[C@@]5(C)CCC(=O)C(C)(C)[C@@H]5CC[C@]43C)[C@@H]12	> 30 µM	> 30 µM	> 30 µM	> 30 µM	7.4 µM	> 30 µM	> 30 µM
C=C(C)[C@@H]1CC[C@]2(COC(=O)Nc3ccccc3)CC[C@]3(C)[C@H](CC[C@@H]4[C@@]5(C)CCC(=O)C(C)(C)[C@@H]5CC[C@]43C)[C@@H]12	> 30 µM	> 30 µM	> 30 µM	> 30 µM	> 30 µM	> 30 µM	> 30 µM
C=C(C)[C@@H]1CC[C@]2(COC(=O)NCCCC)CC[C@]3(C)[C@H](CC[C@@H]4[C@@]5(C)CC[C@H](OC(C)=O)C(C)(C)[C@@H]5CC[C@]43C)[C@@H]12	> 30 µM	> 30 µM	> 30 µM	> 30 µM	> 30 µM	> 30 µM	> 30 µM
